Source: ChEMBL document CHEMBL1156396, “Antifungal alkyl amino alcohols from the tropical marine sponge Haliclona n. sp” (2001)
Activity calls are given as the source filed them. No cut-off for these calls is given here.

How the values were obtained:
[1] = system: Escherichia coli; assay: Antibacterial activity against Escherichia coli at 0.12 mg after 24 hrs by paper disk assay; type: functional, organism-based
Outline: (§1)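 Paper disk diffusion: 6 mm diameter disks loaded with 0.12 mg test substance, placed on plates seeded with the test organism and incubated 24 h at 28 °C; activity scored as diameter of growth-inhibition zone (mm).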

[2] = system: Bacillus subtilis; assay: Antibacterial activity against Bacillus subtilis at 0.12 mg after 24 hrs by paper disk assay; type: functional; outline: as §1
[3] = system: Candida albicans; assay: Antifungal activity against Candida albicans at 0.12 mg after 24 hrs by paper disk assay; type: functional, organism-based; outline: as §1
[4] = system: Trichophyton mentagrophytes; assay: Antifungal activity against Trichophyton mentagrophytes at 0.12 mg after 24 hrs by paper disk assay; type: functional; details: for zone of inhibition at 120 µg/disc: read-out: IZ; outline: as §1
[5] = system: Amorphotheca resinae; assay: Antifungal activity against Cladosporium resinae at 0.12 mg after 24 hrs by paper disk assay; type: functional; details: for zone of inhibition at 120 µg/disc: read-out: IZ; outline: as §1

SMILES	inhibition zone (IZ) [1]	inhibition zone (IZ) [2]	inhibition zone (IZ) [3]	inhibition zone (IZ) [4]	inhibition zone (IZ) [5]	zone of inhibition at 120 µg/disc ([2]; read-out: IZ)	zone of inhibition at 120 µg/disc [4]	zone of inhibition at 120 µg/disc [5]
C=CCCCCCCCCC[C@@H](O)[C@H](C)NC(C)=O	inactive	inactive	inactive	inactive	inactive	–	–	–
CCCCCCCC/C=C\C[C@@H](O)[C@H](C)N	Active	Active	Active	Active	Active	–	–	–
C=CCCCCCCCCC[C@@H](OC(C)=O)[C@H](C)NC(C)=O [DIACETYL HALAMINOL A]	inactive	–	inactive	inactive	inactive	7 mm	–	–
C=CCCCCCCCCC[C@@H](O)[C@H](C)N [HALAMINOL A]	Active	Active	Active	–	–	–	10 mm	10 mm
C=CCCCCCCC[C@@H](O)[C@H](C)N [HALAMINOL B]	Active	Active	Active	–	–	–	10 mm	10 mm
